System: U2OS
Experiment: Multiplex assay against U2OS
Assay type: toxicity, cell-based
Conditions: human
Outline: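 Phenotypes for tubulin, mitochondrial mass and membrane permeability are expressed as per cents of healthy-nucleus cells. Cells were stained live at seeding with Hoechst33342, BioTracker Green Microtubule Cytoskeleton Dye, MitoTracker Red and Annexin V Alexa Fluor 680, then imaged after compound addition on a CQ1 microscope at 37°C and 5% CO2. Machine-learning gating in CellPathfinder separated Hoechst high-intensity objects from normal cells, divided normal cells by nuclear state (healthy, pyknosed, fragmented) and divided pyknosed cells into mitotic or apoptotic.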

[1] = 12 h, 1 µM, compound concentration 1 uM, replicate 1
[2] = 12 h, 1 µM, compound concentration 1 uM, replicate 2
[3] = 12 h, 10 µM, compound concentration 10 uM, replicate 1
[4] = 12 h, 10 µM, compound concentration 10 uM, replicate 2
[5] = 24 h, 1 µM, compound concentration 1 uM, replicate 1
[6] = 24 h, 1 µM, compound concentration 1 uM, replicate 2
[7] = 24 h, 10 µM, compound concentration 10 uM, replicate 1
[8] = 24 h, 10 µM, compound concentration 10 uM, replicate 2

## CCc1cccc(CC)c1NC(=O)c1nn(C)c2c1CCc1cnc(Nc3ccc(N4CCN(C)CC4)cc3OC)nc1-2
[1]
  Population Apoptotic (%): 70%
  Population Fragmented Nuclei (%): 38%
  Population Healthy Nuclei (%): 7%
  Population Hoechst High Intensity Objects (%): 8%
  Population Membrane Permeable-Phenotype (%): 100%
  Population Mitochondria Different-Phenotype (%): 75%
  Population Mitotic Cells (%): 29%
  Population Normal (%): 91%
  Population Pyknosed Nuclei (%): 53%
  Population Tubulin-Different-Phenotype (%): 100%
  Total Cell Count: 159
[2]
  Population Apoptotic (%): 68%
  Population Fragmented Nuclei (%): 18%
  Population Healthy Nuclei (%): 12%
  Population Hoechst High Intensity Objects (%): 14%
  Population Membrane Permeable-Phenotype (%): 77%
  Population Mitochondria Different-Phenotype (%): 100%
  Population Mitotic Cells (%): 31%
  Population Normal (%): 85%
  Population Pyknosed Nuclei (%): 68%
  Total Cell Count: 87
[3]
  Population Apoptotic (%): 26%
  Population Fragmented Nuclei (%): 5%
  Population Healthy Nuclei (%): 80%
  Population Hoechst High Intensity Objects (%): 2%
  Population Membrane Permeable-Phenotype (%): 35%
  Population Mitochondria Different-Phenotype (%): 54%
  Population Mitotic Cells (%): 73%
  Population Normal (%): 97%
  Population Pyknosed Nuclei (%): 14%
  Population Tubulin-Different-Phenotype (%): 95%
  Total Cell Count: 143
[4]
  Population Apoptotic (%): 50%
  Population Fragmented Nuclei (%): 8%
  Population Healthy Nuclei (%): 83%
  Population Hoechst High Intensity Objects (%): 18%
  Population Membrane Permeable-Phenotype (%): 22%
  Population Mitochondria Different-Phenotype (%): 69%
  Population Mitotic Cells (%): 50%
  Population Normal (%): 81%
  Population Pyknosed Nuclei (%): 8%
  Population Tubulin-Different-Phenotype (%): 93%
  Total Cell Count: 127
[5]
  Population Apoptotic (%): 94%
  Population Fragmented Nuclei (%): 30%
  Population Healthy Nuclei (%): 9%
  Population Hoechst High Intensity Objects (%): 20%
  Population Membrane Permeable-Phenotype (%): 100%
  Population Mitochondria Different-Phenotype (%): 100%
  Population Mitotic Cells (%): 5%
  Population Normal (%): 80%
  Population Pyknosed Nuclei (%): 59%
  Population Tubulin-Different-Phenotype (%): 100%
  Total Cell Count: 169
[6]
  Population Apoptotic (%): 92%
  Population Fragmented Nuclei (%): 18%
  Population Healthy Nuclei (%): 17%
  Population Mitotic Cells (%): 7%
  Population Pyknosed Nuclei (%): 64%
  Total Cell Count: 84
[7]
  Population Apoptotic (%): 53%
  Population Fragmented Nuclei (%): 10%
  Population Healthy Nuclei (%): 71%
  Population Hoechst High Intensity Objects (%): 1%
  Population Membrane Permeable-Phenotype (%): 22%
  Population Mitochondria Different-Phenotype (%): 73%
  Population Mitotic Cells (%): 46%
  Population Normal (%): 98%
  Population Pyknosed Nuclei (%): 18%
  Population Tubulin-Different-Phenotype (%): 92%
  Total Cell Count: 196
[8]
  Population Apoptotic (%): 41%
  Population Fragmented Nuclei (%): 14%
  Population Healthy Nuclei (%): 69%
  Population Hoechst High Intensity Objects (%): 10%
  Population Membrane Permeable-Phenotype (%): 21%
  Population Mitochondria Different-Phenotype (%): 75%
  Population Mitotic Cells (%): 58%
  Population Normal (%): 89%
  Population Pyknosed Nuclei (%): 16%
  Population Tubulin-Different-Phenotype (%): 94%
  Total Cell Count: 163

Reference: ChEMBL document CHEMBL4689842, “EUbOPEN Chemogenomics Library wave 1” (2021)
